In ChEMBL document CHEMBL3124901, “Inhibitory effect of a callophycin A derivative on iNOS expression via inhibition of Akt in lipopolysaccharide-stimulated RAW 264.7 cells” (2014):
The source made the active and inactive calls. The calls are words filed in the database; no cut-off is given here.

Tests used:
RAW264.7 [1] = assay: Antiinflammatory activity in LPS-stimulated mouse RAW264.7 cells assessed as inhibition of iNOS protein expression at 50 uM preincubated for 15 mins followed by LPS challenge measured after 20 hrs by Western blot analysis; type: functional, cell-based
RAW264.7 [2] = assay: Inhibition of PI3K/AKT in mouse RAW264.7 cells assessed as inhibition of LPS-induced iNOS protein expression at 25 uM after 20 hrs by Western blot analysis; type: cell-based
Method in brief: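 Pretreatment with 25 μM or LY294002 (25 μM), then LPS for 20 h; iNOS protein by Western blot.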

`O=C(O)[C@@H]1Cc2c([nH]c3ccccc23)CN1Cc1ccc(O)cc1` was tested, and the inhibition (RAW264.7 [1]) was “inactive”.
In the case of `O=c1cc(N2CCOCC2)oc2c(-c3ccccc3)cccc12`, the inhibition (RAW264.7 [2]) is reported as “Active”.
In the case of `O=C(O)[C@H]1Cc2c([nH]c3ccccc23)CN1Cc1ccc(O)cc1`, the inhibition (RAW264.7 [1]) is reported as “inactive”.
